Data from PMC3169429 (ACS chemical biology, 2010).

Key:
[1] = target: T1, bacteriophage T4 clamp loader, gp44/62 (Enterobacteria phage T4, UniProt P04526); conditions: read-out: Ki (inhibition constant) against gp44/62; cited from earlier work
T1 sequence (P04526 1-319): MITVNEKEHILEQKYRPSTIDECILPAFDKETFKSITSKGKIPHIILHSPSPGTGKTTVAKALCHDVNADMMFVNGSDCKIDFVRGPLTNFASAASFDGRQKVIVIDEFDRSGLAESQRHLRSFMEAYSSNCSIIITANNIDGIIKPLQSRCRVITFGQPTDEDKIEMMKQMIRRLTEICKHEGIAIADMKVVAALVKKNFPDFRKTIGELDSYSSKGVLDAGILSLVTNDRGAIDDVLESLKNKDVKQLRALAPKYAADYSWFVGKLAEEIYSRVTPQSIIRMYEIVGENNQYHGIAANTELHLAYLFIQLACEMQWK
T1 sequence (P04527 1-187 partner): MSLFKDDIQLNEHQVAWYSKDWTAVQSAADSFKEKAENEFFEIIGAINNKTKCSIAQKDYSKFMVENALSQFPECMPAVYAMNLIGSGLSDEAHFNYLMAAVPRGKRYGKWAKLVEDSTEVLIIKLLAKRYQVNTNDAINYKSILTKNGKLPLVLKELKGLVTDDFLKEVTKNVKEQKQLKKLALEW

[2] = target: T2, gp44/62 opening of CPM-labeled gp45 (Enterobacteria phage T4, UniProt P04526); assay: FRET quenching / stopped-flow fluorescence clamp opening assay; format: biochemical, bacteriophage T4; conditions: 1 mM nucleotide, CPM-labeled gp45 mixed with gp44/62
T2 sequence (P04526 1-319): T1 sequence (P04526 1-319)
T2 sequence (P04527 1-187 partner): T1 sequence (P04527 1-187 partner)

[3] = target: T1, bacteriophage T4 clamp loader, gp44/62; assay: ATPase inhibition assay, wild-type gp44/62; format: biochemical; conditions: for Selectivity Factor: Ki (γ-complex) / Ki (gp44/62)
[4] = target: E. coli clamp loader, γ-complex (Escherichia coli, UniProt P06710); assay: ATPase inhibition assay, γ-complex; format: biochemical
R175K mutant of gp44/62 = R175K mutant of gp44/62 (Enterobacteria phage T4, UniProt P04526, R175K); assay: ATPase inhibition assay, gp44/62 R175K mutant; format: biochemical, bacteriophage T4
Sequence of R175K mutant of gp44/62 (P04526 whole entry R175K, one chain of several): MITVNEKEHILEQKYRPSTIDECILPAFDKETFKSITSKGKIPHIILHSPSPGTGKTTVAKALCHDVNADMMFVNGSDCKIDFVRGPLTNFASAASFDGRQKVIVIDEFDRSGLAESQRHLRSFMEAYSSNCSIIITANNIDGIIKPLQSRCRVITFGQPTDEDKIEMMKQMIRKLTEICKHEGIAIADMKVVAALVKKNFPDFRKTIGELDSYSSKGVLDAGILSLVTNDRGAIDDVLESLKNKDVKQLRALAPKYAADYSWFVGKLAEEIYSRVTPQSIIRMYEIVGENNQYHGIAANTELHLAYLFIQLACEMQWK

R175L mutant of gp44/62 = R175L mutant of gp44/62 (Enterobacteria phage T4, UniProt P04526, R175L); assay: ATPase inhibition assay, gp44/62 R175L mutant; format: biochemical, bacteriophage T4
Sequence of R175L mutant of gp44/62 (P04526 whole entry R175L, one chain of several): as the sequence (P04526 whole entry R175K, one chain of several) above, with K175L counted along it

T4 bacteriophage [5] = assay: Plaque forming assay in JA300 E. coli; format: cell-based, T4 bacteriophage in E. coli JA300
JA300 E. coli cells = assay: Toxicity screen against E. coli; format: cell-based, Escherichia coli; conditions: in suspension or plated on LB/agar for extended periods
T4 bacteriophage [6] = assay: Plaque forming assay in deoxythymidine kinase deficient E. coli KY895; format: cell-based, T4 bacteriophage in E. coli KY895 (tdk-1); conditions: 100 µg/ml
How it was run: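 The plaque assay used the deoxythymidine kinase knockout E. coli strain KY895 in place of JA300. An overnight culture was diluted 1:150 in LB and pre-incubated with the nucleoside for 60 min at 37°C. Cells were infected with ~300 pfu T4 and plated over LB/agar for 24 h at 37°C. Plaques were counted manually; ANOVA and t-test were applied.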

[7] = target: T3, bacteriophage T4 replicase (Enterobacteria phage T4, UniProt P04526); assay: Replicase formation; format: biochemical; conditions: 100 µM inhibitor
T3 sequence (P04526 1-319): T1 sequence (P04526 1-319)
T3 sequence (P04527 1-187 partner): T1 sequence (P04527 1-187 partner)

T4 DNA polymerase = assay: DNA polymerase activity in the strand displacement assay; format: biochemical, bacteriophage T4; conditions: absence or presence of 100 µM d5-NITP
gp44/62 = target: T4, gp44/62 (Enterobacteria phage T4, UniProt P04526); assay: Hydrolysis of nucleotide substrates by gp44/62; format: biochemical, bacteriophage T4; conditions: nucleotide substrates at 500 µM
T4 sequence (P04526 1-319): T1 sequence (P04526 1-319)
T4 sequence (P04527 1-187 partner): T1 sequence (P04527 1-187 partner)
How it was run: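 Wild-type T4 gp44/62 purified from an overproducing strain. Each ribo- or deoxy-nucleotide was supplied as substrate. Hydrolysis was read as Pi release by malachite green.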

Compound: Nc1ncnc2c1ncn2C1OC(COP(=O)(O)OP(=O)(O)NP(=O)(O)O)C(O)C1O (stereo not drawn) [AMP-PNP, 5'-adenylyl-beta, gamma-imidodiphosphate]
- Ki [1]: 1200 µM

Compound: Nc1ncnc2c1ncn2[C@@H]1O[C@H](COP(=O)(O)OP(=O)(O)OP(=O)(O)O)[C@@H](O)[C@H]1O [ATP, reference compound]
- Amplitude of change in fluorescence (clamp opening) [2]: 0.2199 ± 0.0004 units

Compound: Nc1ncnc2c1ncn2[C@@H]1O[C@H](CO[P@](=O)(O)O[P@](=O)(O)O[P@@](=O)(O)S)[C@@H](O)[C@H]1O [ATPγS, reference compound]
- Selectivity Factor [3]: 0.44
- Ki [4]: 13 ± 4.5 µM
- Ki (R175K mutant of gp44/62): 14 ± 3.5 µM
- Ki (R175L mutant of gp44/62): 33.2 ± 8 µM

Compound: O=C(N[C@H](CO)[C@H](O)c1ccc([N+](=O)[O-])cc1)C(Cl)Cl [chloramphenicol, reference compound]
- Decrease in phage infectivity (T4 bacteriophage [5]; bacteriostatic agent control): does not cause an appreciable decrease

Compound: O=[N+]([O-])c1cccc2c1ccn2[C@H]1C[C@H](O)[C@@H](COP(=O)(O)OP(=O)(O)OP(=O)(O)O)O1 [d4-NITP, 4-nitro-indolyl-2’-deoxyriboside triphosphate]
- Selectivity Factor [3]: 0.32
- Fold higher Ki than d5-NITP ([3]; wild type gp44/62): ~ 6 fold

Compound: Nc1ccc2c(ccn2[C@H]2C[C@H](O)[C@@H](COP(=O)(O)OP(=O)(O)OP(=O)(O)O)O2)c1 [d5-AITP, 5-amino-indolyl-2’-deoxyriboside triphosphate]
- Selectivity Factor [3]: < 0.23

Compound: O=P(O)(O)OP(=O)(O)OP(=O)(O)OC[C@H]1O[C@@H](n2ccc3cc(C4=CCCCC4)ccc32)C[C@@H]1O [d5-CEITP, 5-cyclohexene-indolyl-2’-deoxyriboside triphosphate]
- Selectivity Factor [3]: 1.18

Compound: O=P(O)(O)OP(=O)(O)OP(=O)(O)OC[C@H]1O[C@@H](n2ccc3cc(C4CCCCC4)ccc32)C[C@@H]1O [d5-CHITP, 5-cyclohexyl-indolyl-2’-deoxyriboside triphosphate]
- Selectivity Factor [3]: 0.51

Compound: CCc1ccc2c(ccn2[C@H]2C[C@H](O)[C@@H](COP(=O)(O)OP(=O)(O)OP(=O)(O)O)O2)c1 [d5-EtITP, 5-ethyl-indolyl-2’-deoxyriboside triphosphate]
- Selectivity Factor [3]: 0.11
- Fold lower Ki in R175L mutant compared to wild type enzyme (R175L mutant of gp44/62): ~ 10 fold

Compound: C=Cc1ccc2c(ccn2[C@H]2C[C@H](O)[C@@H](CO)O2)c1 [d5-Ey, 5-ethylene-indolyl-2'-deoxyribose]
- Inhibition of plaque formation (T4 bacteriophage [5]; 150 µg/mL): 15%

Compound: C=Cc1ccc2c(ccn2[C@H]2C[C@H](O)[C@@H](COP(=O)(O)OP(=O)(O)OP(=O)(O)O)O2)c1 [d5-EyITP, 5-ethylene-indolyl-2’-deoxyriboside triphosphate]
- Selectivity Factor [3]: < 0.15
- Fold lower Ki in R175L mutant compared to wild type enzyme (R175L mutant of gp44/62): ~ 10 fold

Compound: OC[C@H]1O[C@@H](n2ccc3cc(F)ccc32)C[C@@H]1O [d5-FI, 5-fluoro-indolyl-2’-deoxyriboside]
- Inhibition of plaque formation (T4 bacteriophage [5]; 100 µg/mL): do not inhibit plaque formation

Compound: O=P(O)(O)OP(=O)(O)OP(=O)(O)OC[C@H]1O[C@@H](n2ccc3cc(F)ccc32)C[C@@H]1O [d5-FITP, 5-fluoro-indolyl-2’-deoxyriboside triphosphate]
- Selectivity Factor [3]: < 0.17

Compound: O=[N+]([O-])c1ccc2c(ccn2[C@H]2C[C@H](O)[C@@H](CO)O2)c1 [d5-NI, 5-nitro-indolyl-2’-deoxyriboside]
- Inhibition of gp44/62 ([3]; at concentrations greater than 200 µM): does not inhibit
- Fold less protection at 25 µg/mL than at 50 µg/mL (T4 bacteriophage [5]; 25 µg/mL versus 50 µg/mL): ~ 2.5 fold
- Fewer plaques compared to untreated E. coli (T4 bacteriophage [5]; E. coli preincubated with 100 µg/mL): ~ 40%
- Bactericidal or bacteriostatic effect on E. coli (JA300 E. coli cells): does not produce a significant bactericidal or bacteriostatic effect
- Effect on plaque formation in tdk-1 strain KY895 compared to wild-type JA300 (T4 bacteriophage [6]): significantly reduced

Compound: O=[N+]([O-])c1ccc2c(ccn2[C@H]2C[C@H](O)[C@@H](COP(=O)(O)OP(=O)(O)OP(=O)(O)O)O2)c1 [d5-NITP, 5-nitro-indolyl-2’-deoxyriboside triphosphate]
- Formation of the replicase complex [7]: inhibits formation of the replicase complex
- Effect on polymerase activity (products generated by polymerase alone) (T4 DNA polymerase): identical amounts of products are generated
- Amplitude of change in fluorescence (clamp opening) [2]: 0.044 ± 0.002 units

Compound: O=P(O)(O)OP(=O)(O)OP(=O)(O)OC[C@H]1O[C@@H](n2ccc3cc(-c4ccccc4)ccc32)C[C@@H]1O [d5-PhITP, 5-phenyl-indolyl-2’-deoxyriboside triphosphate]
- Selectivity Factor [3]: 0.18

Compound: O=[N+]([O-])c1ccc2ccn([C@H]3C[C@H](O)[C@@H](COP(=O)(O)OP(=O)(O)OP(=O)(O)O)O3)c2c1 [d6-NITP, 6-nitro-indolyl-2’-deoxyriboside triphosphate]
- Selectivity Factor [3]: 1.59

Compound: Nc1ncnc2c1ncn2[C@H]1C[C@H](O)[C@@H](COP(=O)(O)OP(=O)(O)OP(=O)(O)O)O1 [dATP, reference compound]
- Hydrolysis by gp44/62 (gp44/62): hydrolyzes dATP just as efficiently as ATP

Compound: O=P(O)(O)OP(=O)(O)OP(=O)(O)OCC1OC(n2ccc3ccccc32)CC1O (stereo not drawn) [dITP, indolyl-2’-deoxyriboside triphosphate]
- Selectivity Factor [3]: < 0.30

Compound: O=[N+]([O-])c1ccc2c(ccn2[C@@H]2O[C@H](COP(=O)(O)OP(=O)(O)OP(=O)(O)O)[C@@H](O)[C@H]2O)c1 [r5-NITP, 5-nitro-indolyl-2’-ribose triphosphate]
- Hill coefficient ([3]; dose-dependent inhibition of gp44/62 ATPase activity): ~ 1
- Hydrolysis by gp44/62 (gp44/62): incapable of hydrolyzing r5-NITP
